In article PMC8319958 (ACS chemical biology, 2020):
Numbered stars: 1 amine (or outer) side, 2 acyl side, 3 side chain; on linkers, the order of the positions; unused ones are H or OH. Peptide text beside a SMILES is read from it. * marks the point of attachment. AMC = Cc1cc(=O)oc2cc(N*)ccc12; Suc = O=C(CCC(=O)[*:2])[*:1]; Cbz = O=C(OCc1ccccc1)*

Tests used:
MM.1R = experiment: Cell viability; type: cell-based; conditions: 48 h, read-out: IC50 (cell viability)
proteasome = target: T1, proteasome (Homo sapiens, UniProt P28074); experiment: Proteasome stimulation in cells detected with TAS probes; type: cell-based; conditions: cells dosed 1 h with stimulator, washed, TAS3 added, monitored over 60 min
T1 sequence (P28074 60-263): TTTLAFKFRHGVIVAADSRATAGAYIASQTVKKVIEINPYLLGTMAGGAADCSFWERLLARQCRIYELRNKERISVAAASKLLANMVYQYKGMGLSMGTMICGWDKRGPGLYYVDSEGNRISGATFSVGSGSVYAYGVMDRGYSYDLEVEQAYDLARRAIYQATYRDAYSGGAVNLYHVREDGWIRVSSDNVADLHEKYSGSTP
Outline: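 Cells (A549, 5000/well, adhered) were pretreated 1 h with test compound in culture medium and washed three times with PBS. They were then given 10 μM probe in modified KRBH buffer, and fluorescence was read on a plate reader for […]. After 25 min equilibration each well was zeroed, linear regression was fitted, and activity was expressed as % of the DMSO control.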

A549 cells = experiment: Live-cell probe cleavage in A549 cells, with or without proteasome inhibitors; type: cell-based; conditions: 10 μM probe, monitored over 60 min
20S CP = 20S CP (Homo sapiens, UniProt P28074); experiment: LC/MS assay of library peptide cleavage by 20S CP; type: biochemical; conditions: 12 μM peptide, 9 nM 20S CP, 50 mM Tris pH 7.4, 37 °C, 1 h, triplicate
Outline: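 Peptide stocks were 600 μM in DMSO, diluted to 12 μM final in 50 mM Tris pH 7.4. One triplicate got purified 20S CP (9 nM final) and the other buffer alone; both ran 1 h at 37 °C. An equal volume of acetonitrile denatured the enzyme. LC/MS EIC peak areas of intact peptide were scaled to the buffer-control mean (set to 1) to give fraction remaining. The four-mer product mass confirmed the cleavage site.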

## CC(C)C[C@@H](C=O)NC(=O)[C@H](CC(C)C)NC(=O)[C@H](CC(C)C)NC(=O)OCc1ccccc1 [MG-132] (Cbz-Leu-Leu-Leu-aldehyde)
MM.1R
  IC50: 264 nM

## CC(C)c1ccc2c(c1)c(SC(C)(C)C)c(CC(C)(C)C(=O)O)n2Cc1ccc(Cl)cc1 [MK-886]
proteasome
  proteasome stimulation (% activity vs DMSO control): strong stimulators

## Cc1cc(=O)oc2cc(NC(=O)[C@H](Cc3ccc(O)cc3)NC(=O)[C@@H](NC(=O)[C@H](CC(C)C)NC(=O)[C@H](CC(C)C)NC(=O)CCC(=O)O)C(C)C)ccc12 [Suc-LLVY-AMC] (Suc-LLVY-{AMC})
A549 cells
  fluorescence signal (RFU) in cells compared to TAS1: significantly lower

## D-Phe
20S CP
  cleavage by 20S CP (in words): did not accept
